Assay results from publication PMC7034990 (Science Advances, 2020).

Experiments:
[1] = test system: F508del/F508del bronchial epithelial cells; experiment: Short-circuit current recordings on primary CF bronchial epithelial cells; format: cell-based, human
Procedure, shortened: (§1)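 Primary bronchial epithelial cells came from lung-transplant bronchi and were differentiated on porous inserts, then kept 2–3 weeks under air-liquid culture. Correctors or DMSO were given in basolateral medium. Epithelia were mounted in a vertical diffusion chamber, bicarbonate saline (126 mM NaCl, 24 mM NaHCO3, 10 mM glucose) both sides, gassed 5% CO2:95% air, 37°C. Voltage was clamped and short-circuit current recorded. ENaC was blocked with amiloride (10 μM).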

[2] = test system: F508del-CFTR CFBE41o− cells; experiment: Western blot of F508del-CFTR maturation in CFBE41o− cells; format: cell-based; conditions: 24 hours
Procedure, shortened: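 Confluent CFBE41o− cells expressing F508del-CFTR were treated with test compounds or DMSO. They were lysed in RIPA with protease inhibitors and cleared at 15,300g, 4°C, 10 min. Lysates were run on SDS-PAGE and immunoblotted with mouse monoclonal anti-CFTR. Immature core-glycosylated band B runs near 150 kDa. Bands were quantified as regions of interest and normalised to GAPDH.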

[3] = biological target: T1, ENaC (Homo sapiens, UniProt P37088+P51168+P51170); experiment: ENaC function from the response to apical amiloride; format: cell-based; conditions: amiloride 10 μM; correctors for 24 hr
T1 sequence (P37088 1-669): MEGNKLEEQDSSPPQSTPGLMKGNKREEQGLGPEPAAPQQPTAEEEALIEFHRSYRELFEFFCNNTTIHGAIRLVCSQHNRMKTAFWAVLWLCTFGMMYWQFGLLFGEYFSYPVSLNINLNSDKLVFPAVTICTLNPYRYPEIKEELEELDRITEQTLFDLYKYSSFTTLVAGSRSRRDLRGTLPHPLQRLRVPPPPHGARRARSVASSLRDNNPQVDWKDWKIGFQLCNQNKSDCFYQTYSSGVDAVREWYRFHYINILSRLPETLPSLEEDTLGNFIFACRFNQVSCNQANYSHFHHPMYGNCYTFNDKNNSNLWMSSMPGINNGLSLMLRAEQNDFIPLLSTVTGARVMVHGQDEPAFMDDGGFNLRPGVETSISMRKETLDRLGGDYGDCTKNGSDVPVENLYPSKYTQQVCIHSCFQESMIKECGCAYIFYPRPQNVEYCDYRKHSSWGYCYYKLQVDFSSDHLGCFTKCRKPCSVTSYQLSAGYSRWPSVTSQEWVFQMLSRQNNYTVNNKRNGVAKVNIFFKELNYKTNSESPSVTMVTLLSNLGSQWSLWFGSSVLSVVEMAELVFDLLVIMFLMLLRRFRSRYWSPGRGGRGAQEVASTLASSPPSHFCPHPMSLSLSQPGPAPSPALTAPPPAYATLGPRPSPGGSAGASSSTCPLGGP
T1 sequence (P51168 1-640): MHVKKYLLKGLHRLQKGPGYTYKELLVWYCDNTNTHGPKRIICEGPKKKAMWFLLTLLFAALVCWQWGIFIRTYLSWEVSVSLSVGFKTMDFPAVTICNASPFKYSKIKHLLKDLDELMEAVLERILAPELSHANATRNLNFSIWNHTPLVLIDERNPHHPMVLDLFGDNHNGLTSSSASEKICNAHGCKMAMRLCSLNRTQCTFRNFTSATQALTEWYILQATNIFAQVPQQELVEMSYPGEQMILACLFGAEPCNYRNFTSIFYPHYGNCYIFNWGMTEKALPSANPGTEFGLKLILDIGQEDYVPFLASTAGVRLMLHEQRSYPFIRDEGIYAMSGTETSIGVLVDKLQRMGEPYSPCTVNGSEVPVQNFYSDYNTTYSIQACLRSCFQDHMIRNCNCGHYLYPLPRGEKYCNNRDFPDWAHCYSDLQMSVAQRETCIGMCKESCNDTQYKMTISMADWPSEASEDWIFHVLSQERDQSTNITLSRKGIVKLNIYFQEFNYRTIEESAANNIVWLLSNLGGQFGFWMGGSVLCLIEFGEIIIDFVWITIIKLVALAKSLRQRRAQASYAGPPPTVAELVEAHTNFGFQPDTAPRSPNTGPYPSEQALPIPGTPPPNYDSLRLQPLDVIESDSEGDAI
T1 sequence (P51170 1-649): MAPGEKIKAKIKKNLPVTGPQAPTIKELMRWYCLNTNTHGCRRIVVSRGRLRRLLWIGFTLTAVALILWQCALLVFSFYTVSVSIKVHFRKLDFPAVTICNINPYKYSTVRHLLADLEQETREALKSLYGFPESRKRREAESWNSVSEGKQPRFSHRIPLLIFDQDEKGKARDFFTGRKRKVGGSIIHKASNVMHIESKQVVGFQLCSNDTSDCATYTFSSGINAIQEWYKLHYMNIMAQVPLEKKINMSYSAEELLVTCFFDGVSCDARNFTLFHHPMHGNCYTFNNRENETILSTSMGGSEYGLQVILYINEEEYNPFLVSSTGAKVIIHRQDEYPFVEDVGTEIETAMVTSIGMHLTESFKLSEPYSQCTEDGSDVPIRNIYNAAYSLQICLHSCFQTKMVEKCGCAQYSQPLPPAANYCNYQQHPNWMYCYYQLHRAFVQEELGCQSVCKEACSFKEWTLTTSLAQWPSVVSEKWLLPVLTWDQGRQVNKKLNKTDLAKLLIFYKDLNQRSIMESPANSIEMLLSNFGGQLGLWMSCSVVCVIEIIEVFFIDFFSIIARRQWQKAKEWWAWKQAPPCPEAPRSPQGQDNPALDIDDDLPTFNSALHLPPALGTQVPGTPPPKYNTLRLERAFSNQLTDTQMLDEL
Procedure, shortened: as §1

[4] = biological target: P574H-CFTR (Homo sapiens, UniProt P13569, P574H); experiment: Rescue of P574H-CFTR in FRT cells; format: cell-based; conditions: 37 °C or 32 °C
Sequence of P574H-CFTR (P13569 whole entry P574H): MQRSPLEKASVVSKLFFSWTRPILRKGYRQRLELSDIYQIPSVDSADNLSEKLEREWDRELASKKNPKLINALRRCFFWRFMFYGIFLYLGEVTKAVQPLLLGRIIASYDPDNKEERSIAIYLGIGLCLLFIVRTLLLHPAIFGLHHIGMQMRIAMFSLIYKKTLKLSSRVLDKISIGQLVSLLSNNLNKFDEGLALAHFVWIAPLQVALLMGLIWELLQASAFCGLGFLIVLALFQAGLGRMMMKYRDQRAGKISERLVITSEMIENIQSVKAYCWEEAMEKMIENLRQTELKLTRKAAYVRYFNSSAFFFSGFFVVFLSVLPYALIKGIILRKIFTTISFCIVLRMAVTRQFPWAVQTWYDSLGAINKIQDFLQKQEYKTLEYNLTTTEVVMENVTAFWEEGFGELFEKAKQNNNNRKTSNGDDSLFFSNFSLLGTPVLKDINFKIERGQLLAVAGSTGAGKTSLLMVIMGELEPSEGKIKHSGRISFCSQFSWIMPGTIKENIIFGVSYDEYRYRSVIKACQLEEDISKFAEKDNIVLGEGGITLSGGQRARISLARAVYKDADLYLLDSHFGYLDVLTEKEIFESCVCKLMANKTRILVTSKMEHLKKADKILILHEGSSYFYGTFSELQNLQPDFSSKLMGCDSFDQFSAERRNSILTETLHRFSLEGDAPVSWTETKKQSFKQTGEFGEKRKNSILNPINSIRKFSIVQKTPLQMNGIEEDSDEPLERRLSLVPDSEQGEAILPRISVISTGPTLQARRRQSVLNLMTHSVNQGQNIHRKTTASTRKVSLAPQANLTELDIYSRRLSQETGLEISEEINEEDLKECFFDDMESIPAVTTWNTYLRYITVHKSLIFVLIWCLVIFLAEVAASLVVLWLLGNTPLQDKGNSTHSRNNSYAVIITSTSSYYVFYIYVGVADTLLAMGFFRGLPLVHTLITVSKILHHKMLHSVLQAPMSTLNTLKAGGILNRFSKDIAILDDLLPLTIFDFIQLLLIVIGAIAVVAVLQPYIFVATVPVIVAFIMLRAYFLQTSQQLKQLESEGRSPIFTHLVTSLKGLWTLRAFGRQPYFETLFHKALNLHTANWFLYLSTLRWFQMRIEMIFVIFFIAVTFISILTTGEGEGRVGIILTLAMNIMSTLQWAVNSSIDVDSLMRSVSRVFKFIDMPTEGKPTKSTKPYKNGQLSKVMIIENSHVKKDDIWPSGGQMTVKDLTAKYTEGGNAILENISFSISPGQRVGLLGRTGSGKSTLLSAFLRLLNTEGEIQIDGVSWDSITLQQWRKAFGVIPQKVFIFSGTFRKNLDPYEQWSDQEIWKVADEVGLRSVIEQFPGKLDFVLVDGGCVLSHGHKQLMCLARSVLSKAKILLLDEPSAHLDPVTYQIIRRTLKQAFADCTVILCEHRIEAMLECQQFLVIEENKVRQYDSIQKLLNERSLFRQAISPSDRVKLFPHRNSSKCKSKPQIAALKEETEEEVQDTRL
Procedure, shortened: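 FRT cells stably co-expressing P574H-CFTR and HS-YFP (H148Q/I152L), plated at 50,000/well. After a PBS wash, cells were stimulated 25 min with forskolin 20 μM plus VX-770 1 μM. Iodide solution was then injected (final I− 100 mM) and YFP fluorescence read at 500/535 nm ex/em. Values were normalized to initial background-subtracted fluorescence. I− influx rate came from an exponential fit of the final 11 s.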

[5] = test system: CFBE41o− cells; experiment: Cell viability panel; format: cell-based; conditions: 24 hr, positive controls celastrol or cytochalasin D
Procedure, shortened: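 CFBE41o− cells. Proliferation: 5000 cells/well; after 24 h, test compound at several concentrations or DMSO; tracked 24 h by high-content imaging. MTT: 50,000 cells/well; treated 24 h after plating; next day MTT 0.5 mg/ml final, 3 h at 37°C; absorbance at 560 nm. Cell death: 50,000 cells/well, treated 24 h, then Hoechst 33342 plus propidium iodide stain and high-content imaging.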

CN(C(=O)c1cccc(-n2nc(C(F)(F)F)c3c2[C@@H](Oc2ccc(C(=O)O)cc2)CCC3)c1)c1ccc2c(c1)OC(F)(F)O2 [ARN23765]
effective concentrations lower compared to VX-809 and VX-661 [1]: more than 5000 times | time after removal of the compound at which correction can be observed [1]: up to 36 hours | improvement in potency (EC50) with respect to VX-809 / presently available corrector drugs ([1]; F508del/F508del bronchial epithelial cells): more than 5000 fold | EC50 ([1]; Homo sapiens, Epithelial cell): 0.038 nM | extent of rescue after 72 hours of treatment ([1]; VX-809 1 μM or ARN23765 1 nM for 72 hours): comparable to that of epithelia treated with these correctors for only 24 hours | F508del-CFTR rescue after 120 hours of treatment ([1]; VX-809 1 μM or ARN23765 1 nM for 120 hours, compared to 72 hours): still maintained | rescue of F508del-CFTR function ([1]; short-circuit current, CF primary bronchial epithelial cells, 24 hours): decreased at 1 μM | F508del-CFTR maturation, band C [2]: at low concentrations was also observed | amplitude of the response to apical amiloride, ENaC function [3]: modestly reduced | P574H-CFTR function [4]: improves the function of P574H-CFTR, particularly in combination with low temperature | effect on cell viability [5]: did not impair cell proliferation nor caused cell toxicity
